Reference: publication PMC7330163 (Pharmacology Research & Perspectives, 2020)

How the values were obtained:
[1] = Single-dose intravenous pharmacokinetics in dog; type: in vivo, Beagle dog; settings: male, plasma
In short: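 Three male Beagles in a cross-over design with 7-day wash-out between dosing events. The intravenous solution was PEG400/N-methylpyrrolidone/50 mmol/L TRIS-HCl pH 8.3 (1:1:2 v/v/v). Plasma stored at −20°C. T1/2 = ln(2)/λz; AUC by log-linear trapezoidal rule.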

[2] = Single-dose oral pharmacokinetics in rat; type: in vivo; settings: Sprague-Dawley, plasma
[3] = Toxicokinetics of the 4-week toxicity study in rat; type: in vivo, Sprague-Dawley rat; settings: for AUC0‐24 h (day 8/28): day 28
[4] = Plasma exposure in the 8-day mechanistic follow-up study in male rats; type: in vivo, Sprague-Dawley rat; settings: for AUC: male, Sprague-Dawley, plasma, oral; for AUC / AUC0‐24 h (day 1) / AUC0‐24 h (day 8/28): rat; for AUC0‐24 h (day 1) / AUC0‐24 h (day 8/28): males, 8-day study
[5] = system: total P450; experiment: Total P450 concentration in liver microsomes of the 4-week rat toxicity study; type: in vivo, Sprague-Dawley rat; settings: 4 weeks
In short: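 Microsomes were made from pooled liver (1.5–2 g per dose group) of 4-week toxicity studies, including vehicle controls. Tissue homogenised in ice-cold 50 mmol/L Tris-HCl pH 7.4 with 250 mmol/L sucrose, spun at 9000 g then 100 000 g (4°C), and the pellet washed in 100 mmol/L pyrophosphate pH 7.25 with 1 mmol/L EDTA. Total P450 by carbon monoxide spectrophotometric assay.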

[6] = system: Cyp2c6; experiment: Taqman mRNA upregulation in rat liver, 4-week toxicity study; type: in vivo, Sprague-Dawley rat; settings: 4-week study
In short: (§1)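 Livers came from satellite-group rats of both sexes (n = 5–6) in the 4-week study, dosed once daily at 0, 50, 150, 450 or 1500 mg/kg in modified gelatine. Transcripts quantified by comparative Ct, normalised to 18S and to vehicle-treated controls; fold change = 2−ΔΔCT.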

[7] = system: Cyp3a2; experiment: as above; type: in vivo, Sprague-Dawley rat; settings: male rats, 4-week study
In short: as §1

[8] = system: Cyp2c6; experiment: Taqman mRNA upregulation in rat liver, 8-day mechanistic follow-up study; type: in vivo, Sprague-Dawley rat; settings: male rats, 8-day follow-up study, relative to vehicle control
In short: (§2)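 Male Sprague-Dawley rats (n = 4) were given 0, 5, 15 or 50 mg/kg daily for 8 days as a suspension in modified gelatine. Liver transcripts were normalised to 18S and to vehicle-treated rats by the ΔΔCT method; fold = 2−ΔΔCT.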

[9] = system: Cyp2c11; experiment: as above; type: in vivo, Sprague-Dawley rat; settings: male rats, 8-day follow-up study, relative to vehicle control
In short: as §2

[10] = system: Cyp3a1; experiment: as above; type: in vivo, Sprague-Dawley rat; settings: male rats, 8-day follow-up study, relative to vehicle control
In short: as §2

[11] = system: Cyp3a2; experiment: as above; type: in vivo, Sprague-Dawley rat; settings: male rats, 8-day follow-up study, relative to vehicle control
In short: as §2

[12] = system: CYP3A4; experiment: Induction of P450 mRNA in human hepatocytes; type: cell-based; settings: 10 µmol/L
In short: (§3)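 Three human hepatocyte batches were cultured as monolayers and treated for 48–89 h with test compound, diluted 1000-fold from DMSO stock, or vehicle. Medium with fresh drug renewed every 24 h; rifampicin and omeprazole served as positive controls. CYP mRNA then measured.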

[13] = system: CYP3A4; experiment: Induction of P450 enzyme activity in human hepatocytes; type: cell-based; settings: up to 10 µmol/L
In short: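 Three batches of human hepatocyte monolayers were exposed for 48–89 h to test compound (DMSO stock diluted 1000-fold), with medium and fresh drug or vehicle renewed every 24 h; rifampicin and omeprazole as positive controls. Cells then washed with MEM, held 10 min at 37°C, and incubated with 200 µmol/L nifedipine for 2 h at 37°C, 5% CO2, as CYP3A4 activity marker.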

[14] = system: CYP1A2; experiment: Induction of P450 mRNA in human hepatocytes; type: cell-based; settings: up to 10 µmol/L
In short: as §3

[15] = system: hepatic OATP transporters; settings: partitions into liver by passive diffusion; cited from earlier work
[16] = cited from earlier work

CCCNS(=O)(=O)Nc1ncnc(OCCOc2ncc(Br)cn2)c1-c1ccc(Br)cc1 [macitentan]
AUC ([1]; Beagle, 0.1 mg/kg): 320 ng·h/mL | Vd ([1]; Beagle, 0.1 mg/kg): 1.2 L/kg | clearance ([1]; Beagle, 0.1 mg/kg): 5.2 mL/min/kg | half-life ([1]; Beagle, 0.1 mg/kg): 3.9 h | AUC ([1]; Beagle, 0.3 mg/kg): 910 ng·h/mL | Vd ([1]; Beagle, 0.3 mg/kg): 1.1 L/kg | clearance ([1]; Beagle, 0.3 mg/kg): 5.7 mL/min/kg | half-life ([1]; Beagle, 0.3 mg/kg): 4.3 h | half-life ([1]; beagle): 3.9 to 4.3 h | AUC ([2]; female, 3 mg/kg): 18400 ng·h/mL | Cmax ([2]; female, 3 mg/kg): 850 ng/mL | Tmax ([2]; female, 3 mg/kg): 8 h | bioavailability ([2]; female, 3 mg/kg): 62% | AUC ([2]; male, 3 mg/kg): 3240 ng·h/mL | Cmax ([2]; male, 3 mg/kg): 380 ng/mL | Tmax ([2]; male, 3 mg/kg): 6 h | bioavailability ([2]; male, 3 mg/kg): 53% | AUC ([2]; male, 30 mg/kg): 97400 ng·h/mL | Cmax ([2]; male, 30 mg/kg): 7300 ng/mL | Tmax ([2]; male, 30 mg/kg): 16 h | AUC0‐24 h (day 1) ([3]; females, 50 mg/kg daily oral): 726 μg/mL"h | AUC0‐24 h (day 8/28) ([3]; females, 50 mg/kg daily oral): 490 μg/mL"h | AUC0‐24 h (day 1) ([3]; females, 150 mg/kg daily oral): 1160 μg/mL"h | AUC0‐24 h (day 8/28) ([3]; females, 150 mg/kg daily oral): 776 μg/mL"h | AUC0‐24 h (day 1) ([3]; females, 450 mg/kg daily oral): 1590 μg/mL"h | AUC0‐24 h (day 8/28) ([3]; females, 450 mg/kg daily oral): 1280 μg/mL"h | AUC0‐24 h (day 1) ([3]; females, 1500 mg/kg daily oral): 2500 μg/mL"h | AUC0‐24 h (day 8/28) ([3]; females, 1500 mg/kg daily oral): 1590 μg/mL"h | AUC0‐24 h (day 1) ([3]; males, 50 mg/kg daily oral): 213 μg/mL"h | AUC0‐24 h (day 8/28) ([3]; males, 50 mg/kg daily oral): 114 μg/mL"h | AUC0‐24 h (day 1) ([3]; males, 150 mg/kg daily oral): 382 μg/mL"h | AUC0‐24 h (day 8/28) ([3]; males, 150 mg/kg daily oral): 200 μg/mL"h | AUC0‐24 h (day 1) ([3]; males, 450 mg/kg daily oral): 595 μg/mL"h | AUC0‐24 h (day 8/28) ([3]; males, 450 mg/kg daily oral): 327 μg/mL"h | AUC0‐24 h (day 1) ([3]; males, 1500 mg/kg daily oral): 979 μg/mL"h | AUC0‐24 h (day 8/28) ([3]; males, 1500 mg/kg daily oral): 365 μg/mL"h | change in AUC0‐24h after 8 days treatment ([4]; male rats, 3 mg/kg): No change | AUC0‐24h (day 1) as percent of the AUC0‐24h (day 1) in the 4‐week study ([4]; male rats, 50 mg/kg, different macitentan batches (particle size)): 13% | AUC ([4]; 15 mg/kg): 20300 ng·h/mL | AUC ([4]; 50 mg/kg): 26800 ng·h/mL | AUC0‐24 h (day 1) ([4]; 3 mg/kg daily oral): 3.09 μg/mL"h | AUC0‐24 h (day 8/28) ([4]; 3 mg/kg daily oral): 3.05 μg/mL"h | AUC0‐24 h (day 1) ([4]; 15 mg/kg daily oral): 20.3 μg/mL"h | AUC0‐24 h (day 8/28) ([4]; 15 mg/kg daily oral): 12.3 μg/mL"h | AUC0‐24 h (day 1) ([4]; 50 mg/kg daily oral): 26.8 μg/mL"h | AUC0‐24 h (day 8/28) ([4]; 50 mg/kg daily oral): 16.8 μg/mL"h | P450 (total, liver microsomes) ([5]; female rats, macitentan 50 mg/kg daily): 1.05 nmol/mg | P450 (total, liver microsomes) ([5]; female rats, macitentan 150 mg/kg daily): 1.15 nmol/mg | P450 (total, liver microsomes) ([5]; female rats, macitentan 450 mg/kg daily): 1.18 nmol/mg | P450 (total, liver microsomes) ([5]; female rats, macitentan 1500 mg/kg daily): 0.90 nmol/mg | P450 (total, liver microsomes) ([5]; male rats, macitentan 50 mg/kg daily): 1.35 nmol/mg | P450 (total, liver microsomes) ([5]; male rats, macitentan 150 mg/kg daily): 1.41 nmol/mg | P450 (total, liver microsomes) ([5]; male rats, macitentan 450 mg/kg daily): 1.33 nmol/mg | P450 (total, liver microsomes) ([5]; male rats, macitentan 1500 mg/kg daily): 1.45 nmol/mg | Upregulation of Cyp2c6 mRNA ([6]; female rats, 50 mg/kg daily, relative to vehicle control): 2.78 ± 0.95 | Upregulation of Cyp2c6 mRNA ([6]; female rats, 150 mg/kg daily, relative to vehicle control): 4.21 ± 0.51 | Upregulation of Cyp2c6 mRNA ([6]; female rats, 450 mg/kg daily, relative to vehicle control): 4.35 ± 1.54 | Upregulation of Cyp2c6 mRNA ([6]; female rats, 1500 mg/kg daily, relative to vehicle control): 3.29 ± 0.77 | Upregulation of Cyp2c6 mRNA ([6]; male rats, 50 mg/kg daily, relative to vehicle control = 1.00): 6.21 ± 1.02 | Upregulation of Cyp2c6 mRNA ([6]; male rats, 150 mg/kg daily, relative to vehicle control): 4.36 ± 1.96 | Upregulation of Cyp2c6 mRNA ([6]; male rats, 450 mg/kg daily, relative to vehicle control): 9.53 ± 1.26 | Upregulation of Cyp2c6 mRNA ([6]; male rats, 1500 mg/kg daily, relative to vehicle control): 9.20 ± 3.29 | Upregulation of Cyp3a2 mRNA ([7]; 50 mg/kg daily, relative to vehicle control = 1.00): 3.65 ± 1.03 | Upregulation of Cyp3a2 mRNA ([7]; 150 mg/kg daily, relative to vehicle control): 4.53 ± 1.31 | Upregulation of Cyp3a2 mRNA ([7]; 450 mg/kg daily, relative to vehicle control): 5.21 ± 1.33 | Upregulation of Cyp3a2 mRNA ([7]; 1500 mg/kg daily, relative to vehicle control): 6.50 ± 2.40 | Upregulation of Cyp2c6 mRNA ([8]; 5 mg/kg daily): 1.92 ± 0.45 | Upregulation of Cyp2c6 mRNA ([8]; 15 mg/kg daily): 1.55 ± 1.21 | Upregulation of Cyp2c6 mRNA ([8]; 50 mg/kg daily): 3.08 ± 2.45 | Upregulation of Cyp2c11 mRNA ([9]; 5 mg/kg daily): 1.55 ± 0.22 | Upregulation of Cyp2c11 mRNA ([9]; 15 mg/kg daily): 1.65 ± 1.35 | Upregulation of Cyp2c11 mRNA ([9]; 50 mg/kg daily): 2.50 ± 0.85 | Upregulation of Cyp3a1 mRNA ([10]; 5 mg/kg daily): 1.66 ± 0.75 | Upregulation of Cyp3a1 mRNA ([10]; 15 mg/kg daily): 2.53 ± 2.02 | Upregulation of Cyp3a1 mRNA ([10]; 50 mg/kg daily): 6.04 ± 3.00 | Upregulation of Cyp3a2 mRNA ([11]; 5 mg/kg daily): 1.46 ± 0.18 | Upregulation of Cyp3a2 mRNA ([11]; 15 mg/kg daily): 2.37 ± 1.43 | Upregulation of Cyp3a2 mRNA ([11]; 50 mg/kg daily): 4.04 ± 0.98 | increase in CYP3A4 mRNA vs DMSO control [12]: about 11 fold | increase in CYP3A4 enzyme activity [13]: fivefold | change in CYP1A2 mRNA expression [14]: No change | substrate of hepatic OATP transporters [15]: not a substrate of hepatic OATP transporters | aqueous solubility [16]: low aqueous solubility
